Sampled rows, rich in hits. Any-hit rate of the full collection: about 3.7%.
Kir21 inh: Kir2.1 (mouse) channel inhibition | HEK293-Kir2.1, FluxOR thallium flux fluorescence; hits give low values | 310,000 tested, 0.85% active | P35561 | B-score at 10 µM;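 active = fluorescence ratio B-score at or below minus 3 SD of library scores, with starting-brightness B-score within 2 SD, cut at about -4.2 in these data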;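 also: channel flux triggered by added potassium and thallium sulfate stimulus; B-score of peak minus minimum fluorescence over baseline after thallium stimulus; more negative B-score means stronger Kir2.1 block with less thallium influx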
hERG protect: compounds protecting human hERG from proarrhythmic drug block; CHO-hERG, FluxOR thallium flux, dofetilide IC70 present; activation (rescue from dofetilide block), less the hit threshold, % at 10 µM; 310,000 tested, 0.51% active;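 active = activation above the mean of controls blocked by dofetilide plus 5 SD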;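 also: thallium influx through hERG after potassium depolarization seen as dye fluorescence rise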
KCNQ1 act: human KCNQ1 channel potentiation or activation; B-score at 10 µM; 310,000 tested, 0.35% active; CHO-K1 KCNQ1, thallium flux FluxOR fluorescence; hits give high values; P51787;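 active = fluorescence ratio B-score, a plate-corrected score, at least three library SD, with initial intensity B-score within 5 SD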
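Schedule – 37 °C overnight plating, 90-min dark dye load, 20-min compound pretreatment · System – stable KCNQ1 CHO-K1 line · Probe or stimulus – thallium- and potassium-containing depolarizing buffer · Measured by – kinetic FluxOR fluorescence, 10 s baseline plus 110 s post-stimulus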
KCNK9 block: human KCNK9 channel inhibition | Q9NPC2 | HEK293 KCNK9, FluxOR thallium flux fluorescence; hits give low values | B-score at 10 µM | 310,000 tested, 1.2% active | AID 488922;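 active = ratio B-score over 3 SD below the library mean, with starting fluorescence within 5 SD of its mean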;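 also: negative B-score means less thallium flux so channel inhibition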
KCNQ1 block: inhibitors of human KCNQ1 potassium channel | B-score at 10 µM | CHO-K1 KCNQ1, FluxOR thallium flux fluorescence; hits give high values | 310,000 tested, 1.3% active | P51787;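 active = compounds whose thallium flux B-score, printed positive for inhibition, exceeds three library SD while starting fluorescence stays within three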;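 also: channel opened by potassium depolarization with thallium stimulus after 20 min compound exposure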
KCNK3 inh: human KCNK3 channel inhibition, primary screen | O14649 | AID 602410 | B-score at 10 µM | 340,000 tested, 0.84% active | CHO-KCNK3 thallium flux, FluxOR fluorescence; hits give low values;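 active = B-score under library mean minus 4 SD, starting fluorescence ratio at most library mean plus 5 SD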;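 also: more negative B-score means stronger inhibition of thallium flux through KCNK3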
KCNK9 block conf: human KCNK9 inhibitor confirmation; AID 492992; HEK293 KCNK9 cells, FluxOR thallium flux fluorescence; inhibition, % at 10 µM; 4,900 tested, 43% active; shares compounds with KCNK9 block;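 active = thallium signal inhibited by more than 5 SD of the compound-free buffer control wells, on both duplicate plates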;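 also: 0% = assay buffer control wells without compound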
Kir2-1 spec: tests whether KCNK9 modulators also affect mouse Kir2.1; 4,900 tested, 4% active; Kir2.1 cells, FluxOR thallium flux fluorescence; shares compounds with KCNK9 block; inhibition, % at 10 µM;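 active = thallium signal drop more than 5 SD beyond the mean of the no-compound control wells, seen in both duplicate plates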;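 also: signal is fluorescence rise after thallium addition divided by baseline fluorescence; plate controls were assay buffer only for no effect and full block by chlorpromazine control for full effect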
HEK293 Tl ctr: second counter-screen for KCNK9 modulators: effect in non-induced cells; shares compounds with KCNK9 block; non-induced KCNK9-HEK293, FluxOR thallium flux; inhibition, % at 10 µM; 4,900 tested, 40% active; AID 492997;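 active = thallium signal drop beyond 5 SD of the untreated control mean, on both duplicate plates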;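 also: plate controls were buffer only IC0 wells for no effect and SID17386958 at its maximal inhibitory level for full effect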
Numbers without * were called inactive; i = inactive; · = no result given.

SMILES	Kir21 inh	hERG protect	KCNQ1 act	KCNK9 block	KCNQ1 block	KCNK3 inh	KCNK9 block conf	Kir2-1 spec	HEK293 Tl ctr
CCCCCCCn1c2c(c(=N)c3ccccc31)CCC2	-6.72*	-31.2	i	-10.1*	i	-11.3*	47.0%*	77.0%*	i
CCCCCCCc1ccc(-c2ccc(O)cc2)nc1	-0.44	-2.6	i	i	i	i	i	i	i
O=C(Nc1ccc(F)cc1)Nc1ccccc1NS(=O)(=O)c1cccs1	-0.1	-10.9	i	i	i	i	·	·	·
C=CCc1cc(/C=C2/NC(=O)N(CC(=O)OC)C2=O)cc(OC)c1O	2.07	-6.4	i	i	i	i	·	·	·
O=c1c2c(-c3ccccc3)csc2ncn1/N=C/c1cccc([N+](=O)[O-])c1O	0.95	-5.0	i	i	i	i	·	·	·
O=C(NC1CC2CCC(C1)N2C(=O)NCc1ccccc1)NC12CC3CC(CC(C3)C1)C2 (configuration not stated)	0.85	-5.1	i	i	i	i	·	·	·
O=C(CSc1nnc(CNc2ccc(F)cc2)n1-c1ccccc1)N1CCOCC1	-0.04	-3.9	i	i	i	i	·	·	·
O=C(Nc1ccccc1N1CCCC1)C1CCN(S(=O)(=O)c2cccc(C(F)(F)F)c2)CC1	-0.07	-13.4	i	i	i	i	·	·	·
Cc1cccc([C@@H]2[C@@H]3C(=O)N(Cc4ccccc4)C(=O)[C@@H]3[C@]3(Cc4ccc(Cl)cc4)C(=O)N(c4ccc(Br)cc4)C(=O)N23)c1	1.03	-6.4	i	i	i	i	·	·	·
COc1ccc(CN(C)C(=O)c2cccc(C(=O)N(C)Cc3ccc(OC)cc3)c2)cc1	-0.05	-4.2	i	i	i	i	·	·	·
CCOC(=O)C1CCN(C(=O)COC(=O)c2ccc(=O)n(Cc3ccccc3)n2)CC1	-0.26	-17.6	i	i	i	i	·	·	·
O=C(CSc1ncnc2sc3c(c12)CCCC3)N1CCC(c2noc3ccc(F)cc23)CC1	0.55	-21.8	i	i	i	i	i	i	i
CCC(c1nnnn1CCc1ccccc1)N(Cc1ccco1)Cc1cc2cccc(C)c2[nH]c1=O (configuration not stated)	-1.73	-11.5	i	-10.5*	7*	i	33.0%*	i	29.5%*
COc1ccc2cc(C(=O)C3CCCN(C(=O)c4cc5nc(C)cc(C)n5n4)C3)ccc2c1 (configuration not stated)	0.53	-5.6	i	i	i	i	·	·	·
O=C1C2C3C=CC(C4CC34)C2C(=O)N1/N=C/c1ccc(-c2ccc(Cl)cc2[N+](=O)[O-])o1 (configuration not stated)	2.96	-13.6	i	i	i	i	i	i	i
COc1cc2c(cc1OC)C(c1ccc(Br)cc1)CC(=O)N2 (configuration not stated)	0.74	-9.1	i	i	i	i	·	·	·
CCOc1cc(C(=S)N2CCOCC2)ccc1OC	-0.89	-1.8	i	i	i	i	·	·	·
Cc1ccc(C(=O)NCCSc2ccc(Cl)cc2)cc1S(=O)(=O)Nc1ccccc1	0.39	-6.9	i	i	i	i	i	i	i
NS(=O)(=O)c1ccc(CCNC(=O)c2cc([N+](=O)[O-])ccc2N2CCCCC2)cc1	2.54	-6.6	i	i	i	i	·	·	·
CCCCCCCC(=O)NNC(=O)c1c(O)c2ccccc2n(CC)c1=O	2.87	-5.7	i	i	i	i	i	i	i
COc1ccc(F)cc1C(=O)C1CCCN(C(=O)c2cccc(N(C)C)c2)C1 (configuration not stated)	0.06	-16.6	i	i	i	i	i	i	i
CCOc1ccc(-c2cc(NC(=O)c3c(F)cccc3F)c(C(=O)O)s2)cc1	2.5	-10.6	i	i	i	i	i	i	i
Nc1nc(Nc2cccc(C(F)(F)F)c2)nc(C(F)(F)F)n1	2.05	-5.5	i	-9.26*	i	i	40.0%*	i	i
O=c1c2cc(-c3ccccc3)sc2ncn1/N=C/c1ccco1	-1.76	-4.2	i	i	i	i	i	i	i
Cc1ccc(C2CC2C(=O)NNC(=S)Nc2cccc(C)c2)cc1 (configuration not stated)	-0.33	0.0	i	i	i	i	i	i	i
SMILES	Kir21 inh	hERG protect	KCNQ1 act	KCNK9 block	KCNQ1 block	KCNK3 inh	KCNK9 block conf	Kir2-1 spec	HEK293 Tl ctr
CNc1ccc(/C=C/C(=O)c2cccc3ccccc23)cc1[N+](=O)[O-]	0.74	-12.0	i	-10.7*	i	i	47.5%*	i	35.5%*
O=C(/C=C/c1ccccc1)NCCSc1ccc(Cl)cc1	0.12	-6.5	i	i	i	i	i	i	i
CCOC(=O)C1CCN(S(=O)(=O)c2ccc(OCC(=O)OC)cc2)CC1	1.68	-1.2	i	i	i	i	·	·	·
CC1CCCC(C)N1/N=C/c1cc(Br)cc(Br)c1O (configuration not stated)	0.68	-9.0	i	i	i	i	·	·	·
COC(=O)C1=C(C)N=C2SC(C#N)=C(N)N2C1c1cc(OC)c(OC)c(OC)c1 (configuration not stated)	0.39	-4.7	i	i	i	i	·	·	·
COCCn1c(SCC(=O)Nc2cccnc2Cl)nc2ccccc21	·	·	·	·	·	i	·	·	·
COc1ccc(C(=O)C2CCCN(C(=O)c3ccc(CSC)o3)C2)cc1F (configuration not stated)	-1.07	-18.8	i	i	i	i	i	i	i
Cc1ccc(S(=O)(=O)N2CCN(C(=O)COC(=O)COc3ccccc3C(C)C)CC2)c(C)c1	·	·	·	·	·	i	·	·	·
Cc1ccc(Cl)cc1N1CCN(Cc2cc3c(cc2O)CCC3)CC1	-0.21	-15.5	i	i	i	i	i	i	i
Cc1ccc(OCCSc2nnc(NC(=O)c3ccco3)s2)cc1	-0.46	-4.2	i	i	i	i	·	·	·
CCOc1ccc(Br)cc1S(=O)(=O)Nc1ccccc1N1CCOCC1	-0.26	-10.6	i	-10.4*	i	i	i	i	i

Bioassay records: PubChem, Johns Hopkins Ion Channel Center
